Assay results from ChEMBL document CHEMBL3091413, “Fine molecular tuning at position 4 of 2H-chromen-2-one derivatives in the search of potent and selective monoamine oxidase B inhibitors” (Eur J Med Chem, 2013).

How the values were obtained:
[1] = target: T1, MAO-A (amine oxidase [flavin-containing] A) (Rattus norvegicus, UniProt P21396); experiment: Inhibition of Sprague-Dawley rat MAO-A using Kynuramine as substrate assessed as formation of 4-hydroxyquinoline at 10 uM preincubated for 5 mins prior to substrate addition measured for 5 mins by spectrophotometry; conditions: rat MAO-A enzyme preparation, probe kynuramine
T1 sequence (P21396 whole entry): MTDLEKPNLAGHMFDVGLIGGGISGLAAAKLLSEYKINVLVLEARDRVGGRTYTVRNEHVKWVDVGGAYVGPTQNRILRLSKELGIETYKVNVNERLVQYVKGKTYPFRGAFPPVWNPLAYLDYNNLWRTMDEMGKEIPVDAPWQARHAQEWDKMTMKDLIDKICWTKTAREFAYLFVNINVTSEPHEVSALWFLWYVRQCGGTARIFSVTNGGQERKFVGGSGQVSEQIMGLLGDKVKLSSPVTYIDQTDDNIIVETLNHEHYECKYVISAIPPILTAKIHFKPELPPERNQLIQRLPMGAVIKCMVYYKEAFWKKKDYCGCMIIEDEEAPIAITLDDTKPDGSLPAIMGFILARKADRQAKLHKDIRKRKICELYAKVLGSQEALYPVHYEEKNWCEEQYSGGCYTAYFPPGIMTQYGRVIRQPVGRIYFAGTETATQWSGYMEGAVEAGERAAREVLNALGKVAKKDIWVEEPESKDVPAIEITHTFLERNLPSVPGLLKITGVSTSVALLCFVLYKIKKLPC

[2] = target: T2, Amine oxidase [flavin-containing] B (Rattus norvegicus, UniProt P19643); experiment: Inhibition of Sprague-Dawley rat MAO-B using Kynuramine as substrate assessed as formation of 4-hydroxyquinoline preincubated for 5 mins prior to substrate addition measured for 5 mins by spectrophotometry; conditions: read-out: pIC50 (converted)
T2 sequence (P19643 whole entry): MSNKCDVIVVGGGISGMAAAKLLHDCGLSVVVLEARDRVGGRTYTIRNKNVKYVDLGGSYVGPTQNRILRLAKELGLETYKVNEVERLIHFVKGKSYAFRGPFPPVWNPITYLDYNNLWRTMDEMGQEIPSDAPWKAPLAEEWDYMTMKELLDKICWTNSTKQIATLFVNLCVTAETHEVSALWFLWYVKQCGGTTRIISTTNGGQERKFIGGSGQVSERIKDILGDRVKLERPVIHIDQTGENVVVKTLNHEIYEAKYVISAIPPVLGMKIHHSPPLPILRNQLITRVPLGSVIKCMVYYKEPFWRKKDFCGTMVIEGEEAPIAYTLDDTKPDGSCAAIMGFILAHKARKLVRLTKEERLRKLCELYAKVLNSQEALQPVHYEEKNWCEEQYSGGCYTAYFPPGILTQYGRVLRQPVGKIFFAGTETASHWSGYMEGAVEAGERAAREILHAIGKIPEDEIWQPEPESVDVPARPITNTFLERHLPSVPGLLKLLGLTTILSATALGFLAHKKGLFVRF

[3] = target: T3, Amine oxidase [flavin-containing] A (Rattus norvegicus, UniProt P21396); experiment: Inhibition of Sprague-Dawley rat MAO-A using Kynuramine as substrate assessed as formation of 4-hydroxyquinoline preincubated for 5 mins prior to substrate addition measured for 5 mins by spectrophotometry
T3 sequence (P21396 whole entry): T1 sequence (P21396 whole entry)
In short: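 Enzyme source: crude brain mitochondrial fraction from male Sprague-Dawley rats (200-250 g), decapitated. Brains were washed in ice-cold isotonic Na2HPO4/KH2PO4 buffer (pH 7.40) with sucrose, fractionated by differential centrifugation, and stored at -40 °C in isotonic phosphate buffer (pH 7.4) with KCl. Kynuramine oxidation to 4-hydroxyquinoline was monitored spectrophotometrically. Values are the mean of two or three independent experiments.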

Row | Structure (SMILES) | inhibition at 5 min, 10 µM [1] [%] | IC50 [2] [nM] | IC50 [3] [nM]
1 | CN(C)Cc1cc(=O)oc2cc(OCc3cccc(Cl)c3)ccc12 | 5.7 | – | –
2 | O=c1cc(CN2CCCC2)c2ccc(OCc3cccc(Cl)c3)cc2o1 | 16 | 1700 | –
3 | O=c1cc(CCl)c2ccc(OCc3cccc(Br)c3)cc2o1 | 28 | 209 | –
4 | CCOc1cc(=O)oc2cc(OCc3cccc(F)c3)ccc12 | 25 | 263 | –
5 | COc1cc(=O)oc2cc(OCc3ccccc3)ccc12 | 22 | 100 | –
6 | O=c1cc(/C=N/O)c2ccc(OCc3cccc(Cl)c3)cc2o1 | 48 | 219 | –
7 | CNC(=O)COc1cc(=O)oc2cc(OCc3cccc(Cl)c3)ccc12 | 11 | 33.9 | –
8 | CCOC(=O)c1cc(=O)oc2cc(OCc3cccc(Cl)c3)ccc12 | 4.4 | 417 | –
9 | CC(C)Oc1cc(=O)oc2cc(OCc3cccc(Cl)c3)ccc12 | 3 | 24500 | –
10 | CCOC(=O)COc1cc(=O)oc2cc(OCc3cccc(Cl)c3)ccc12 | 0 | 1820 | –
11 | CCOc1cc(=O)oc2cc(OCc3cccc(Br)c3)ccc12 | 2.5 | 126 | –
12 | O=c1cc(O)c2ccc(OCc3cccc(Cl)c3)cc2o1 | 6 | 479 | –
13 | O=c1cc(Oc2ccccc2)c2ccc(OCc3cccc(Cl)c3)cc2o1 | 0 | 4070 | –
14 | CCOc1cc(=O)oc2cc(OCc3ccccc3)ccc12 | 0 | 759 | –
15 | O=C(O)c1cc(=O)oc2cc(OCc3cccc(Cl)c3)ccc12 | 0 | – | –
16 | CCCOc1cc(=O)oc2cc(OCc3cccc(Cl)c3)ccc12 | 5.3 | 61.7 | –
17 | Cc1cc(=O)oc2cc(OCc3cccc(Cl)c3)ccc12 | – | 7.41 | 5250
18 | CN(C)C(=O)COc1cc(=O)oc2cc(OCc3cccc(Cl)c3)ccc12 | 10 | 501 | –
19 | O=c1cc(CCl)c2ccc(OCc3cccc(Cl)c3)cc2o1 | 21 | 43.7 | –

Row | Structure (SMILES) | inhibition at 5 min, 10 µM [1] [%] | IC50 [2] [nM] | IC50 [3] [nM]
20 | O=C(COc1cc(=O)oc2cc(OCc3cccc(Cl)c3)ccc12)N1CCCCC1 | 9 | 38900 | –
21 | O=c1cc(C(F)(F)F)c2ccc(OCc3cccc(Cl)c3)cc2o1 | 16 | 871 | –
22 | CCOC(=O)Nc1cc(=O)oc2cc(OCc3cccc(Cl)c3)ccc12 | 21 | 589 | –
23 | CCCOc1cc(=O)oc2cc(OCc3cccc(Br)c3)ccc12 | 0 | 74.1 | –
24 | Nc1cc(=O)oc2cc(OCc3cccc(Cl)c3)ccc12 | – | 47.9 | 4170
25 | O=Cc1cc(=O)oc2cc(OCc3cccc(Cl)c3)ccc12 | 14 | 52.5 | –
26 | COc1cc(=O)oc2cc(OCc3cccc(Br)c3)ccc12 | 27 | 5.75 | –
27 | CCCOc1cc(=O)oc2cc(OCc3cccc(F)c3)ccc12 | 12 | 407 | –
28 | NC(=O)COc1cc(=O)oc2cc(OCc3cccc(Br)c3)ccc12 | – | 8.91 | 8910
29 | CNCc1cc(=O)oc2cc(OCc3cccc(Br)c3)ccc12 | 40 | 11 | –
30 | CC(C)Nc1cc(=O)oc2cc(OCc3cccc(Cl)c3)ccc12 | 0 | 7760 | –
31 | O=c1cc(O)c2ccc(OCc3ccccc3)cc2o1 | 2 | 9120 | –
32 | N#Cc1cc(=O)oc2cc(OCc3cccc(Cl)c3)ccc12 | 23 | 102 | –
33 | O=c1cc(CO)c2ccc(OCc3cccc(Cl)c3)cc2o1 | – | 5.25 | 10200
34 | CC(=O)COc1cc(=O)oc2cc(OCc3cccc(Cl)c3)ccc12 | 22 | 26.9 | –
35 | O=C(O)COc1cc(=O)oc2cc(OCc3cccc(Cl)c3)ccc12 | 0 | – | –
36 | NC(=O)c1cc(=O)oc2cc(OCc3cccc(Cl)c3)ccc12 | 14 | 234 | –
37 | N#CCOc1cc(=O)oc2cc(OCc3cccc(Cl)c3)ccc12 | 17 | 45.7 | –
38 | CCNC(=O)Nc1cc(=O)oc2cc(OCc3cccc(Cl)c3)ccc12 | 0 | – | –

Row | Structure (SMILES) | inhibition at 5 min, 10 µM [1] [%] | IC50 [2] [nM] | IC50 [3] [nM]
39 | CC(=O)Nc1cc(=O)oc2cc(OCc3cccc(Cl)c3)ccc12 | – | 38.9 | 282
40 | O=C(COc1cc(=O)oc2cc(OCc3cccc(Cl)c3)ccc12)N1CCOCC1 | 3.2 | 12900 | –
41 | CCOc1cc(=O)oc2cc(OCc3cccc(Cl)c3)ccc12 | 2 | 115 | –
42 | CCNc1cc(=O)oc2cc(OCc3cccc(Cl)c3)ccc12 | – | 28.2 | 9330
43 | O=c1cc(CO)c2ccc(OCc3cccc(Br)c3)cc2o1 | 49 | 14.1 | –
44 | O=c1cc(O)c2ccc(OCc3cccc(Br)c3)cc2o1 | 0 | 490 | –
45 | CN(C)C(=O)Cc1cc(=O)oc2cc(OCc3cccc(Cl)c3)ccc12 | 0 | – | –
46 | O=c1cc(O)c2ccc(OCc3cccc(F)c3)cc2o1 | 0 | 2090 | –
47 | CSCOc1cc(=O)oc2cc(OCc3cccc(Cl)c3)ccc12 | 8.6 | 316 | –
48 | CCc1cc(=O)oc2cc(OCc3cccc(Cl)c3)ccc12 | 48 | 28.8 | –
49 | O=c1cc(Nc2ccccc2)c2ccc(OCc3cccc(Cl)c3)cc2o1 | 0 | 9770 | –
50 | CC(=O)c1cc(=O)oc2cc(OCc3cccc(Cl)c3)ccc12 | 0 | 39.8 | –
51 | CC(O)c1cc(=O)oc2cc(OCc3cccc(Cl)c3)ccc12 (centres undefined) | 22 | 77.6 | –
52 | COc1cc(=O)oc2cc(OCc3cccc(F)c3)ccc12 | 49 | 36.3 | –
53 | CCCOc1cc(=O)oc2cc(OCc3ccccc3)ccc12 | 0 | 575 | –
54 | CCCNCc1cc(=O)oc2cc(OCc3cccc(Cl)c3)ccc12 | 3.2 | 204 | –
55 | CCCCNCc1cc(=O)oc2cc(OCc3cccc(Cl)c3)ccc12 | 1.1 | 447 | –
56 | COCOc1cc(=O)oc2cc(OCc3cccc(Cl)c3)ccc12 | 23 | 100 | –
57 | O=c1cc(CN2CCOCC2)c2ccc(OCc3cccc(Cl)c3)cc2o1 | 11 | 2290 | –
